Test results taken from ChEMBL document CHEMBL3271964, “Synthesis and biological activity of new 2-nitroimidazole derivatives” (J Med Chem, 1978).
Converted amounts (≈) assume the structure as drawn. The source made the active and inactive calls.

How the values were obtained:
[1] = system: Trichomonas vaginalis; assay: Antimicrobial activity against Trichomonas vaginalis infected in po dosed mouse; format: functional
Summary of the method: (§1)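 Mice infected subcutaneously, then dosed orally. Vehicle depended on compound: suspension in aqueous 0.75% sodium carboxymethylcellulose, DMF-H₂O, DMF-phosphate buffer pH 7.38, or water. ED₅₀ determined, with metronidazole run in parallel. The relative value is ED₅₀ (test) / ED₅₀ (metronidazole).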

[2] = system: Streptococcus pyogenes; assay: Antimicrobial activity against Streptococcus pyogenes C 203 by microtitre method; format: functional
[3] = system: Mycoplasmoides gallisepticum; assay: Antimicrobial activity against Mycoplasma gallisepticum S6 Weybridge by broth dilution method; format: functional
[4] = Solubility of the compound in water; format: physicochemical; settings: buffer
[5] = system: Staphylococcus aureus; assay: Antimicrobial activity against Staphylococcus aureus Tour by microtitre method; format: functional
[6] = system: Clostridium perfringens; assay: Antimicrobial activity against Clostridium perfringens ISS 30543 by broth dilution method; format: functional
[7] = system: Trichomonas vaginalis; assay: Antimicrobial activity against Trichomonas vaginalis infected in po dosed mouse relative to metronidazole; format: functional; summary of the method: as §1
[8] = system: Trichomonas vaginalis; assay: Antimicrobial activity against Trichomonas vaginalis by broth dilution method; format: functional
[9] = Therapeutic index, ratio of LD50 for po dosed mouse to ED50 for Trichomonas vaginalis infected in po dosed mouse; format: organism-based; settings: in vivo, read-out: Ratio LD50/ED50
Summary of the method: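 Ratio of two mouse values, both dosed orally. The LD50 comes from acute toxicity, with compounds suspended in aqueous 0.5% Methocel 90-HG. The ED50 comes from subcutaneous T. vaginalis infection treated orally. The ED50 vehicle varied by compound: suspension in aqueous 0.75% sodium carboxymethylcellulose, DMF-H2O, DMF-phosphate buffer pH 7.38, or H2O.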

[10] = Acute toxicity in po dosed mouse; format: organism-based; settings: in vivo
Summary of the method: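 Acute toxicity in mice by the oral route. Compounds were given as suspensions in aqueous 0.5% Methocel 90-HG.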

[11] = system: Mus musculus; assay: Toxicity in CF1 mouse assessed as change in sleeping time at 250 mg/kg, po administered 30 mins prior to hexobarbital sodium challenge relative to vehicle-treated control; format: organism-based; set-up: dose 250 mg/kg, route oral; settings: in vivo, 0.5 h
Summary of the method: (§2)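 Male CF1 mice (19–22 g), groups of 30, given oral doses as a 0.5% Methocel 90-HG suspension at 10 mL/kg; saline controls (90 animals). Hexobarbital sodium 75 mg/kg ip given 30 min later, at 25–26 °C. Sleeping time given as mean ± SE and as % change vs controls; Dunnett's t test.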

[12] = system: Mus musculus; assay: Toxicity in CF1 mouse assessed as reduction in heart rate at 60 to 600 mg/kg, po by Irwin test; format: organism-based; set-up: dose 60-600 mg/kg, route oral; settings: in vivo
Summary of the method: (§3)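 Irwin observational method in male CF1 mice (19–22 g). Oral dosing of a suspension in 0.5% Methocel 90-HG at 10 mL/kg, up to 600 mg/kg; controls received saline. Directly observable behavioural and autonomic changes were scored, with the threshold dose for onset recorded.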

[13] = system: Rattus norvegicus; assay: Inhibition of carrageenan-induced edema in rat; format: functional, organism-based
[14] = system: Mus musculus; assay: Toxicity in CF1 mouse assessed as change in sleeping time at 500 mg/kg, po administered 30 mins prior to hexobarbital sodium challenge relative to vehicle-treated control; format: organism-based; set-up: dose 500 mg/kg, route oral; settings: in vivo, 0.5 h; summary of the method: as §2
[15] = system: Mus musculus; assay: Toxicity in CF1 mouse assessed as reduction in respiratory rate at 60 to 600 mg/kg, po by Irwin test; format: organism-based; set-up: dose 60-600 mg/kg, route oral; settings: in vivo; summary of the method: as §3
[16] = system: Mus musculus; assay: Toxicity in CF1 mouse assessed as reduction in spontaneous activity at 60 to 600 mg/kg, po by Irwin test; format: organism-based; set-up: dose 60-600 mg/kg, route oral; settings: in vivo; summary of the method: as §3
[17] = system: Mus musculus; assay: Inhibition of strychine sulfate/pentetrazole-induced death in CF1 mouse at 250 to 500 mg/kg, po administered 60 mins prior to strychine sulfate/pentetrazole challenge; format: functional, organism-based
[18] = system: Mus musculus; assay: Toxicity in CF1 mouse assessed as cyanosis at 60 to 600 mg/kg, po by Irwin test; format: organism-based; set-up: dose 60-600 mg/kg, route oral; settings: in vivo; summary of the method: as §3
[19] = system: Mus musculus; assay: Toxicity in CF1 mouse assessed as reduction in body tone at 60 to 600 mg/kg, po by Irwin test; format: organism-based; set-up: dose 60-600 mg/kg, route oral; settings: in vivo; summary of the method: as §3
[20] = system: Mus musculus; assay: Toxicity in CF1 mouse assessed as reduction in curiosity at 60 to 600 mg/kg, po by Irwin test; format: organism-based; set-up: dose 60-600 mg/kg, route oral; settings: in vivo; summary of the method: as §3
[21] = system: Mus musculus; assay: Toxicity in CF1 mouse assessed as reduction in opening of eyelid at 60 to 600 mg/kg, po by Irwin test; format: organism-based; set-up: dose 60-600 mg/kg, route oral; settings: in vivo; summary of the method: as §3
[22] = system: Mus musculus; assay: Toxicity in CF1 mouse assessed as ataxia at 60 to 600 mg/kg, po by Irwin test; format: organism-based; set-up: dose 60-600 mg/kg, route oral; settings: in vivo; summary of the method: as §3
[23] = system: Rattus norvegicus; assay: Effect on pressor response in conscious normotensive rat up to 50 mg/kg; format: functional, organism-based; set-up: dose 50 mg/kg

Compound | ED50 [1] | MIC [2] | MIC [3] | MIC [5] | MIC [6] | Ratio ED50 [7] | MIC [8] | selectivity ratio [9] | LD50 [10] | further results
CS(=O)(=O)[O-].Cn1c(C(C)(C)[n+]2ccccc2)cnc1[N+](=O)[O-] | > 40 mg/kg | > 100 µg/mL | > 100 µg/mL | > 100 µg/mL | > 100 µg/mL | >4 | > 100 µg/mL |  |  | solubility [4]: soluble
Cn1c(C(C)(C)OC(=O)NN)cnc1[N+](=O)[O-] | 4.67 mg/kg | 100 µg/mL (≈ 411 µM) | 25 µg/mL (≈ 103 µM) | > 100 µg/mL | 3.1 µg/mL (≈ 12.7 µM) | 0.33 | 100 µg/mL (≈ 411 µM) | 141 | 660 mg/kg | 
COC(C)(C)c1cnc([N+](=O)[O-])n1C | 8.12 mg/kg | > 100 µg/mL | > 100 µg/mL | > 100 µg/mL | 5 µg/mL (≈ 25.1 µM) | 0.81 | 5 µg/mL (≈ 25.1 µM) | 99 | 805 mg/kg | 
CC(CO)c1cnc([N+](=O)[O-])n1C (centres undefined) | > 10 mg/kg | 200 µg/mL (≈ 1080 µM) | 50 µg/mL (≈ 270 µM) | 25 µg/mL (≈ 135 µM) | 0.8 µg/mL (≈ 4.32 µM) | >0.7 | 25 µg/mL (≈ 135 µM) |  |  | 
Cn1c(C(C)(C)OC(=O)Oc2ccccc2)cnc1[N+](=O)[O-] |  | 100 µg/mL (≈ 328 µM) | > 100 µg/mL | 100 µg/mL (≈ 328 µM) | 10 µg/mL (≈ 32.8 µM) | 0.28 | 2 µg/mL (≈ 6.55 µM) | 1970 |  | Activity [11]: 15.5%; Activity [12]: Toxic; inhibition [13]: inactive; Activity [14]: 18.1%; Activity [15]: Toxic; Activity [16]: Toxic; inhibition [17]: Active; Activity [18]: Toxic; Activity [19]: Toxic; Activity [20]: Toxic; Activity [21]: Toxic; Activity [22]: Toxic; Activity [23]: inactive
Cn1c(C(C)(C)OC(=O)Nc2ccccc2)cnc1[N+](=O)[O-] | 28.8 mg/kg | > 100 µg/mL | 25 µg/mL (≈ 82.2 µM) | > 100 µg/mL | 3.1 µg/mL (≈ 10.2 µM) | 2.88 | 100 µg/mL (≈ 329 µM) |  |  | 
CCS(=O)(=O)CCn1c([N+](=O)[O-])cnc1C [TINIDAZOLE] | 2.5 mg/kg | > 300 µg/mL | > 300 µg/mL | 300 µg/mL (≈ 1210 µM) | 0.3 µg/mL (≈ 1.21 µM) | 0.43 | 3.1 µg/mL (≈ 12.5 µM) | 1280 | 3200 mg/kg | 
